Measured values: the EternaBench riboswitch data

How the values were obtained:
[1] = test system: MS2 coat protein; assay: apparent Kd, MS2 coat protein; higher = weaker binding; RNA-MaP array
Summary of the method: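 Designed RNAs were produced on an Illumina sequencing chip by transcription of sequenced DNA templates. Binding to fluorescently labeled MS2 coat protein (1.5 nM to 3 μM) was measured at room temperature with or without input ligand. The apparent Kd is the median of per-cluster binding-curve fits. Designs were excluded when measured on fewer than 10 clusters.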

[2] = test system: MS2 coat protein; assay: apparent Kd, MS2 coat protein; higher = weaker binding; RNA-MaP array; FMN 200 µM where present
Summary of the method: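 On Illumina sequencing-chip clusters, designs were transcribed by stalled E. coli RNA polymerase and titrated with SNAP-549-labelled MS2 coat protein (0.7 or 1.5 nM, doubling to 3 µM), without and then with constant ligand, in 100 mM Tris-HCl pH 7.5, 80 mM KCl, 4 mM MgCl2, BSA, DTT, yeast tRNA and Tween-20. Apparent Kd is the median of filtered per-cluster curve fits to green signal normalised to red-channel RNA signal and control-cluster median Fmax.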

[3] = designed as: OFF switch for flavin mononucleotide, no ligand
[4] = ligand present: flavin mononucleotide, designed as: OFF switch for flavin mononucleotide
[5] = designed as: ON switch for flavin mononucleotide, no ligand
[6] = ligand present: flavin mononucleotide, designed as: ON switch for flavin mononucleotide

Sequence | apparent Kd [2, 5] [nM] | apparent Kd [2, 6] [nM] | apparent Kd [2, 3] [nM] | apparent Kd [2, 4] [nM] | further results
CUCUAACAAGGAUAUACAUGUCCCAGGAUCCUAUAGGCUUUACAUGAGGAUCACCCAUGUAGAAGGUGUAUUAC |  |  |  |  | apparent Kd [1, 3]: 18.7 nM; apparent Kd [1, 4]: 16.4 nM
GAGGCGAAGGAGAAGGCCGCCAGUAAAGGUGACCGUAACAUGAGGAUCACCCAUGUGGAAUAAACGGAGGAUAUCCCUUCUCAG |  |  |  |  | apparent Kd [1, 3]: 19 nM; apparent Kd [1, 4]: 21.8 nM
ACGGGAGCAGAAGGAUAUAGGGUAGGUAUUAGACUAGAAGGACUCUUACAUGAGGAUCACCCAUGUAGUUCAGAAUGGGAAAUC |  |  |  |  | apparent Kd [1, 5]: 45.5 nM; apparent Kd [1, 6]: 40.4 nM
UAAACAUGAGGAUCACCCAUGUUAUGAUCGGUUGAUGAAUGUGAGGAUAUACUUAAUUUUAUGGAGUAGAAGGCACUGGGUUCU | 29.1 | 30 |  |  | 
AUCAGCUCGUCAGGAUAUACGUCACUGCGUCAGCAGUGUGGUAAGAUCACAUGAGGAUCACCCAUGUAGAAGGGACGUGCUGAU |  |  | 13.3 | 314 | 
GAUCGGUGAGGAUAUACAUUUUAGCUCCUCGUAAAGCCAUGACAUGAGGAUCACCCAUGUAGAAGGUAUUGUGU |  |  | 22.3 | 20 | 
ACCUUACAUGAGGAUCACCCAUGUCAGGAUAUCUCGGGCGGCCAAGGGCCGGCCGCCCAGAGAAGGGACGAGGA |  |  | 14.5 | 13.7 | 
GUUUAGUGAGGAUAUGUGGCAUCGCUCGAGCGCGGUCGGCUACAGAAGGCACAUGAGGAUCACCCAUGUUUCUC |  |  | 41.8 | 471 | 
GGAAUAUUUACAGGAUAUGAUUUGUAAAUUCGAUCAGAAGGGUAGAUGUCUUACACGGUUUGUUACAUGAGGAUCACCCAUGUU | 126 | 42 |  |  | 
GCCAGUUAUGUAGGAUAUGCGCGGCGAGCCUGUGCAGAAGGACAUGAGGAUCACCCAUGUGUUGCGGUCUGAGUACUGAUCGCU |  |  | 30 | 221 | 
AAAUUUAACGAAGGAUAUGGAUACAUGAGGAUCACCCAUGUUUAUUUUGUGAUCUUGUAUAAGUACCAGAAGGUCGUAUACAUA |  |  | 165 | 459 | 
CACCGUAACUGAGGAUAUCAAACAUGAGGAUCACCCAUGUAAUAAAUGAGAAUUUCGAAUGUACCUGAGAAGGCAGAAACCGGC |  |  | 38 | 48.3 | 
CAGGCGGAGUCAGGAUAUGCACGGUGGACCUAUGACAUGAGGAUCACCCAUGUUACUACGCCUCAGCAGAAGGGACAACCUCCU | 88.8 | 7.87 |  |  | 
CAGGCCUUAGGAUAUACACGGUGUCGAACGAGCUCCUACACACAUGAGGAUCACCCAUGUAGAAGGAAGGGAUA |  |  | 24.6 | 32 | 
AUGGUACAUGAGGAUCACCCAUGUCCAGCAAAUCAAGGAUAUGGACGACAAAUUUCUCGGCCAGAAGGUGAAACAA | 39.4 | 21.5 |  |  | 
AGCGAUGCAGGAUAUCCGCGGCUACACAUGAGGAUCACCCAUGUUAGGGUCGUGUUGCCAGGAGAAGGGCAAGGAU |  |  | 28.8 | 78.1 | 
UGUUGUAUUACAGGAUAUCUAUGAUUUUAAUUUAGAGAAGGGUAUUCACAUGAGGAUCACCCAUGUAUAUACGAGGAAGUUGUG | 51.2 | 58.9 |  |  | 
GCAGGUUAAGUCAGGAUAUACCUAUGGAUACAUAGGUAGAAGGGACAUGAGGAUCACCCAUGUGCCUCACCUGC |  |  | 18.3 | 63.1 | 
GGACAGUAAGGAUAUUGAGUCGGACAACGCCGACAGCUAGUCGAGAAGGUACAUGAGGAUCACCCAUGUCAAGU |  |  | 19.8 | 18 | 
GAUUGUUUUUAGAAGGUGCCGGCGAGAGCCGCAACAUGAGGAUCACCCAUGUGUCGGUGACGACGCAAGGAUAUGGAGGUGGUU | 217 | 108 |  |  | 
GGGUACAACGGAGGAUAUCAUGUAAAUACAUGAGGAUCACCCAUGUCGAUGGAGACAUCGGAGAUUGAGAAGGCCGAUGUACCG | 160 | 8.88 |  |  | 
UGUCGGAGCAGAGGAUAUUACAUGAGGAUCACCCAUGUAUGAACCAAUAGCUGGAAACAGCAAUGUAAGAAGGCUGCUCGGACA |  |  | 12.6 | 187 | 
AGUUUGUUUGAGAAGGUGAAGUGGAAACAUGAGGAUCACCCAUGUAUUAGGAAGCCUGGUUUUGUCAAGGAUAUCGGGUAAACA |  | 13.9 |  |  | 
